In brackets after ≈: the same amount, converted by molar mass.
Legend:
[1] = Solubility of the compound in pH 7.4 phosphate buffer saline after 1 hr by chemiluminescence nitrogen detection method; assay type: physicochemical; conditions: phosphate buffered saline
Summary of the method: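 Kinetic solubility: 10 mM DMSO stock diluted 1:20 into 10 mM phosphate-buffered saline pH 7.4, equilibrated 1 h at RT, filtered, and filtrate quantified by calibrated flow-injection chemiluminescent nitrogen detection.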

[2] = target: Mitogen-activated protein kinase 8 (Homo sapiens, UniProt P45983); experiment: Inhibition of JNK1 (unknown origin)
[3] = target: Phosphatidylinositol 4,5-bisphosphate 3-kinase catalytic subunit gamma isoform (Homo sapiens, UniProt P48736); experiment: Inhibition of PI3Kgamma (unknown origin)
[4] = target: Glycogen synthase kinase-3 beta (Homo sapiens, UniProt P49841); experiment: Inhibition of GSK3beta (unknown origin)
[5] = target: Calcium/calmodulin-dependent protein kinase kinase 2 (Homo sapiens, UniProt Q96RR4); experiment: Inhibition of full-length human GST-tagged CAMKK2 using 5FAM-AKPKGNKDYHLQTCCGSLAYRRR-amide as substrate preincubated for 30 mins followed by substrate addition measured after 120 mins by fluorescence polarization assay
[6] = target: Calcium/calmodulin-dependent protein kinase kinase 2 (Mus musculus, UniProt Q8C078); experiment: Inhibition of CAMKK2 in mouse N39 cells assessed as decrease in AMPKalpha phosphorylation at T172 preincubated for 80 mins followed by […] addition by ELISA; assay type: cell-based
Summary of the method: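 Mouse N39 cells seeded ~1000 cells/well, cultured overnight at 37°C, 5% CO2, then exposed to compound in DMSO for 80 min before ionomycin stimulation ([…] as added). Cells were lysed in extraction buffer for 30 min on ice, then diluted into ice-cold lysis buffer containing protease and phosphatase inhibitors for MSD read-out.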

[7] = target: T1, Inhibitor of nuclear factor kappa-B kinase subunit alpha (Homo sapiens, UniProt O15111); experiment: Inhibition of IKK1 (unknown origin)
T1 sequence (O15111 whole entry): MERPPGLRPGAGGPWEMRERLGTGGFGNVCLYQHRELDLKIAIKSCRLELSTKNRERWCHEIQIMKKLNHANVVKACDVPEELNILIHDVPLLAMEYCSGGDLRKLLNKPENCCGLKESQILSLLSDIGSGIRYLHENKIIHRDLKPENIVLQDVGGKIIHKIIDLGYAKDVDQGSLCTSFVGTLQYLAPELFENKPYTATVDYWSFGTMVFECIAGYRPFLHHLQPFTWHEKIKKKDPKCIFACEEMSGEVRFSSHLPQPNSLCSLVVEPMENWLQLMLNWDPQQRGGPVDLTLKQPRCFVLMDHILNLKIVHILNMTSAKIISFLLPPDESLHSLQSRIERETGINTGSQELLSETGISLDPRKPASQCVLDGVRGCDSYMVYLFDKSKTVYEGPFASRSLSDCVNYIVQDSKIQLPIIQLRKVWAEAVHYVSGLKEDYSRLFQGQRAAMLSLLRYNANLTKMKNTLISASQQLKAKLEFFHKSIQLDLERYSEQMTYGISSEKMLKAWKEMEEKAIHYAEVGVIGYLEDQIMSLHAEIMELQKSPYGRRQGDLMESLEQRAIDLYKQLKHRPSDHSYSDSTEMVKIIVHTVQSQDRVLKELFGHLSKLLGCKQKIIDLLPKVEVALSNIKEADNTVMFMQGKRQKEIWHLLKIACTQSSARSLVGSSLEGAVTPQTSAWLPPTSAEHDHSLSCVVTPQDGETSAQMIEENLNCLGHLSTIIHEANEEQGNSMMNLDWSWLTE

[8] = target: T2, Discoidin domain-containing receptor 2 (Homo sapiens, UniProt Q16832); experiment: Inhibition of DDR2 (unknown origin)
T2 sequence (Q16832 whole entry): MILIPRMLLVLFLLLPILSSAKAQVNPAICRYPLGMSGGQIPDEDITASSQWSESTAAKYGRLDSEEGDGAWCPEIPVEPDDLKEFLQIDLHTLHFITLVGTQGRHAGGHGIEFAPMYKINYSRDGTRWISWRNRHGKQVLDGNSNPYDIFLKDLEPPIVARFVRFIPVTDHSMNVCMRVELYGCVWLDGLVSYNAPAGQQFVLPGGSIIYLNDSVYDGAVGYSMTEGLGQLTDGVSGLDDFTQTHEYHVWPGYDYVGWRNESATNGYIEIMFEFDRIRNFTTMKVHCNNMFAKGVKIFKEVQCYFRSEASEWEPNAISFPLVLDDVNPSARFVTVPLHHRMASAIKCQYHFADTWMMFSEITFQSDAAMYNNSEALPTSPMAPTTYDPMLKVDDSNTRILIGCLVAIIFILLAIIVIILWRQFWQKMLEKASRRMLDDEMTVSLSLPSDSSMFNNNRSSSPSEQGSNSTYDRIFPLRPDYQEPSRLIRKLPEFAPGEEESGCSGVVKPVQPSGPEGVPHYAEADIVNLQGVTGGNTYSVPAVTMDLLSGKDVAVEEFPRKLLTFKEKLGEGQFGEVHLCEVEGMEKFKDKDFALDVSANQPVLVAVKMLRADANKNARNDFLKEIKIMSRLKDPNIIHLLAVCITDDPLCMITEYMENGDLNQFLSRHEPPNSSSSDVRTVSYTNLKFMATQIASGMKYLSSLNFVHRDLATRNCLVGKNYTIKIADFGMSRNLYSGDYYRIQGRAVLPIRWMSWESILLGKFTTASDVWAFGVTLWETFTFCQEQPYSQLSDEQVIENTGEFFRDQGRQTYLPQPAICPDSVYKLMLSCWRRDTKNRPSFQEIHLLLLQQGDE

[9] = target: Insulin receptor (Homo sapiens, UniProt P06213); experiment: Inhibition of INSR (unknown origin)
[10] = target: T3, Aurora kinase A (Homo sapiens, UniProt O14965); experiment: Inhibition of aurora A (unknown origin)
T3 sequence (O14965 whole entry): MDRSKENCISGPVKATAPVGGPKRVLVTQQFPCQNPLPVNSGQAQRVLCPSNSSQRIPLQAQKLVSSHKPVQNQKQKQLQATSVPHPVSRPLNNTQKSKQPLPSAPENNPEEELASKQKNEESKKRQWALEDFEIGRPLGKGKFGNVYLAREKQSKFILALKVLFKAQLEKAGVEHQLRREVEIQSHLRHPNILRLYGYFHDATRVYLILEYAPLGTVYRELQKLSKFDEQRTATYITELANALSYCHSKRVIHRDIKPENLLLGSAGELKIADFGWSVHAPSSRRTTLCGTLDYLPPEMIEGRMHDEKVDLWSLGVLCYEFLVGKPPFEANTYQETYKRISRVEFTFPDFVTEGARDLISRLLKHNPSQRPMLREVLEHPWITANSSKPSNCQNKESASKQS

[11] = Cmax in CD rat at 30 mg/kg, po; assay type: ADME, organism-based; design: dose 30 mg/kg, route oral; conditions: in vivo
[12] = Ratio of drug level in brain to plasma in CD rat at 30 mg/kg, po; assay type: ADME, organism-based; conditions: read-out: BPR

Sequence of Insulin receptor (P06213 28-758 limits assumed): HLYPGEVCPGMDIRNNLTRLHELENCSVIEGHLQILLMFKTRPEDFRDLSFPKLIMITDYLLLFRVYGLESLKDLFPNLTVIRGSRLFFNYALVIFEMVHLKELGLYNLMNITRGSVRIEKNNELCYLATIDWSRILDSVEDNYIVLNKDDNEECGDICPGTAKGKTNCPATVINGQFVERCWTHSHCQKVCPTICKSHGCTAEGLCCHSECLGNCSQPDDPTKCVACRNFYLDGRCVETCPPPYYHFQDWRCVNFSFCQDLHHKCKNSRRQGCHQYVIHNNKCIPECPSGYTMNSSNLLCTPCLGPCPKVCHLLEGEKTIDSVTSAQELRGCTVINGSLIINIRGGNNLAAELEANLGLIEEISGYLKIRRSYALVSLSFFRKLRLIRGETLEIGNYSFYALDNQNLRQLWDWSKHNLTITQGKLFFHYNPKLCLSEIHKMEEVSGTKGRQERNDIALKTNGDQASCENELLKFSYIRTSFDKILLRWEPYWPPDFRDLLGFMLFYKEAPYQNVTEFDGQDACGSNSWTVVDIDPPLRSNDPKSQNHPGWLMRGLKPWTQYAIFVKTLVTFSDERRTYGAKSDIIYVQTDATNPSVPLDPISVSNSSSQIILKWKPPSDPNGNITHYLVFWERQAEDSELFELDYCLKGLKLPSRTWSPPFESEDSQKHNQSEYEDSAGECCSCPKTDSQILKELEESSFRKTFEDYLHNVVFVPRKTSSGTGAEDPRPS
Sequence of Insulin receptor (P06213 763-1382 limits assumed): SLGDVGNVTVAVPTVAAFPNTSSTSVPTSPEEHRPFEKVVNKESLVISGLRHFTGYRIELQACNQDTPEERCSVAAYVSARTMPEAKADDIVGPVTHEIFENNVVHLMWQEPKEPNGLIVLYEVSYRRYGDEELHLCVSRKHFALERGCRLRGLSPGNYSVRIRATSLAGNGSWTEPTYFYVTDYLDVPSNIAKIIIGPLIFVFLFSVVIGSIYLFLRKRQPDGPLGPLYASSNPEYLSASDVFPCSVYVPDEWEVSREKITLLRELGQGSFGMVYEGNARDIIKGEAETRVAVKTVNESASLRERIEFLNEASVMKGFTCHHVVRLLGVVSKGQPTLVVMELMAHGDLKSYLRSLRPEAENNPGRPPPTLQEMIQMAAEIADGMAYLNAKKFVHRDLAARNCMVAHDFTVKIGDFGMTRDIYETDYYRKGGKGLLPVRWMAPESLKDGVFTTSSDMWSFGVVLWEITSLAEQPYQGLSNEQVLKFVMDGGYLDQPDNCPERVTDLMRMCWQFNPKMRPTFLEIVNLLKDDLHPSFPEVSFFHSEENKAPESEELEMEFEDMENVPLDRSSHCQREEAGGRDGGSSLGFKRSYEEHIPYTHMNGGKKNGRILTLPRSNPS
Sequence of Mitogen-activated protein kinase 8 (P45983 whole entry, canonical isoform): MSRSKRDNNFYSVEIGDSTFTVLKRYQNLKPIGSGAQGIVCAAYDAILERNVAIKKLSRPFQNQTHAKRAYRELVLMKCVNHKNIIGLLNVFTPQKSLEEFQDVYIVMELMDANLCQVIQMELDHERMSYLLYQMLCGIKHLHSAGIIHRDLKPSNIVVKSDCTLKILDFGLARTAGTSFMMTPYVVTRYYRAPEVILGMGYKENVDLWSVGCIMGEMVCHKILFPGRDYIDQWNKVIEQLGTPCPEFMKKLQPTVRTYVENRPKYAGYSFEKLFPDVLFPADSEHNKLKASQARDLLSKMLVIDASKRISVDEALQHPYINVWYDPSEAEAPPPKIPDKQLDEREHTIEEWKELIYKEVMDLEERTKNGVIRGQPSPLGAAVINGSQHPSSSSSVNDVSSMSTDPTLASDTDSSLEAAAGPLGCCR
Sequence of Phosphatidylinositol 4,5-bisphosphate 3-kinase catalytic subunit gamma isoform (P48736 whole entry, canonical isoform): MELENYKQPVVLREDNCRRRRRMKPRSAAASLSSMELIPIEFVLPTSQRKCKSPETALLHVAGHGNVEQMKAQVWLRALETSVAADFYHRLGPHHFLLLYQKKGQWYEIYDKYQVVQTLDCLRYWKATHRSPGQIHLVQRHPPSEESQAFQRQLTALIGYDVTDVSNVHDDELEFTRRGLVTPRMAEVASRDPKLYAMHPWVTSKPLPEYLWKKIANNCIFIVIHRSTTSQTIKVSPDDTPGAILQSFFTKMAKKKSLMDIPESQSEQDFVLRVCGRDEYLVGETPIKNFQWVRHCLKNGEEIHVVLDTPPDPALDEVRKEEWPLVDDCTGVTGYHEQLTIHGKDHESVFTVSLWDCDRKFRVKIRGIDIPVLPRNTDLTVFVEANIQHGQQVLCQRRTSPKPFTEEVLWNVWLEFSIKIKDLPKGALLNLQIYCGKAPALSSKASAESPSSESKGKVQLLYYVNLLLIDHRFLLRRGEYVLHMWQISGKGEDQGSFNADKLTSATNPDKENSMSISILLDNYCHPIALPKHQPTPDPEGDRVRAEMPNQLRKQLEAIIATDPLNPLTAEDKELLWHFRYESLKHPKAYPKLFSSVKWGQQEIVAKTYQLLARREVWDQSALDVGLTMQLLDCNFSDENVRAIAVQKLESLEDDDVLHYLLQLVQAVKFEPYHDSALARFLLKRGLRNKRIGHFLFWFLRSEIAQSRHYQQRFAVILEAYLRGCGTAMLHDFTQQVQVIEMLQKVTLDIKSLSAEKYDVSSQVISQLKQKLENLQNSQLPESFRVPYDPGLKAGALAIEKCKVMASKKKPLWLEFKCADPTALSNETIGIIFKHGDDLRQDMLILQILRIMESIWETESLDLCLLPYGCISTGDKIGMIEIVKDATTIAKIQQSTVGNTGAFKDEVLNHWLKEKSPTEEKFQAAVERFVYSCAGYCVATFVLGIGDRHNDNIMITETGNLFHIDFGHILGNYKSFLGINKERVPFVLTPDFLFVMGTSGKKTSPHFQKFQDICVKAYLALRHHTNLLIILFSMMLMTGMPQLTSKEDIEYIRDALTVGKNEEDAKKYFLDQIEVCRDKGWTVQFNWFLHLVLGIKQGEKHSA
Sequence of Glycogen synthase kinase-3 beta (P49841 whole entry): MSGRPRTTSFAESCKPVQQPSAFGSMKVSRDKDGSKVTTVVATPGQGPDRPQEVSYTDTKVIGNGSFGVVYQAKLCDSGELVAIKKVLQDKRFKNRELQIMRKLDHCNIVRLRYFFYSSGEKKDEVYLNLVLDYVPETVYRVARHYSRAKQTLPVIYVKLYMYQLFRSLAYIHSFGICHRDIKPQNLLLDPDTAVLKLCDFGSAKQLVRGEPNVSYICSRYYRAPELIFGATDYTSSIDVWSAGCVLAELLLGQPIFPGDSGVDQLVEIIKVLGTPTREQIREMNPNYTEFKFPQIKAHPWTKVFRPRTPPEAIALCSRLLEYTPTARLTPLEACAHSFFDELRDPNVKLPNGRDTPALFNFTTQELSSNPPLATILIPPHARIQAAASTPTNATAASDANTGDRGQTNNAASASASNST
Sequence of Calcium/calmodulin-dependent protein kinase kinase 2 (Mus musculus, UniProt Q8C078) (Q8C078 whole entry): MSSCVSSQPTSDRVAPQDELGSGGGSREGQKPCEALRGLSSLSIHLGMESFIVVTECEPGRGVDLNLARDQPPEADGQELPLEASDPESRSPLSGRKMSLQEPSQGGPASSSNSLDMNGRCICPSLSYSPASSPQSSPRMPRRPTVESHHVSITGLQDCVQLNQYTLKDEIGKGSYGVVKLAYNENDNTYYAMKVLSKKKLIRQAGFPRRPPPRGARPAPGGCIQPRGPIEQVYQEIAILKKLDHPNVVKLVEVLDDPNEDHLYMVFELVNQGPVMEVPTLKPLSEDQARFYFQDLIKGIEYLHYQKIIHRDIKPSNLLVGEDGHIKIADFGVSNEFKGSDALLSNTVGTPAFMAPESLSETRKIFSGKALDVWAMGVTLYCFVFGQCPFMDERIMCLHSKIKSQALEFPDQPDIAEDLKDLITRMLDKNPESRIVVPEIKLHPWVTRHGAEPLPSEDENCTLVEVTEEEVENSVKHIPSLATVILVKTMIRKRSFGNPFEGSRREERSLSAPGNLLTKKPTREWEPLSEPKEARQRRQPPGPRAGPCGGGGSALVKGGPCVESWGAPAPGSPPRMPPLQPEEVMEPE
Sequence of Calcium/calmodulin-dependent protein kinase kinase 2 (Homo sapiens, UniProt Q96RR4) (Q96RR4 whole entry): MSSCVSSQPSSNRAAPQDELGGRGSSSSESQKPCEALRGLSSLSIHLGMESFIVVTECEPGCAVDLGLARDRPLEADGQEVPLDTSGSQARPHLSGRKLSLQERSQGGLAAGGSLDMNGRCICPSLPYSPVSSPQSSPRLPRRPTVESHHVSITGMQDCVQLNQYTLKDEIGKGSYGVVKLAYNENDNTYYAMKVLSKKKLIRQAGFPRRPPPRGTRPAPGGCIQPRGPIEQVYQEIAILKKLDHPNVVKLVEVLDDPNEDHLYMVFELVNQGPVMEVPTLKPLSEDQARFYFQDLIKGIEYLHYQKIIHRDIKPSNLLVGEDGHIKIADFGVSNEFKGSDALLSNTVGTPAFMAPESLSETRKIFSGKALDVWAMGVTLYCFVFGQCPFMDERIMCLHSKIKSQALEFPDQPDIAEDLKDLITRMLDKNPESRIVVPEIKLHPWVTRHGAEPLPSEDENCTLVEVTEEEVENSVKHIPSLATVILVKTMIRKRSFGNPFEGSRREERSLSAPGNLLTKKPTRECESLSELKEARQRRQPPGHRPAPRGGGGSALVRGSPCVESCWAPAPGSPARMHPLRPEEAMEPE

| Structure (SMILES) | solubility at 1 h [1] [µM] | IC50 [2] [nM] | IC50 [3] [nM] | IC50 [4] [nM] | IC50 [5] [nM] | IC50 [6] [nM] | IC50 [7] [nM] | IC50 [8] [nM] | IC50 ([9]; read-out: IC50) [nM] | IC50 ([9]; read-out: pIC50 (converted)) [nM] | IC50 [10] [nM] | Cmax [11] [ng/mL] | Kp [12] |
| --- | --- | --- | --- | --- | --- | --- | --- | --- | --- | --- | --- | --- | --- |
| NC(=O)c1ccc(-c2ccnc(Nc3cccc(-c4ccccc4)c3)n2)cc1 | 3 (≈ 1.1 µg/mL) | 1000 | 100 | 31.6 | 7.94 to 25.1 | 631 |  |  |  |  |  |  |  |
| COc1ccccc1Nc1ncc(F)c(-c2ccc(C(=O)O)c(C(C)C)c2)n1 | 97 (≈ 37 µg/mL) | 3160 | 6310 | 7940 | 1 to 7.94 | 398 |  |  |  |  |  |  |  |
| Cc1ccc(CN2CCOCC2)cc1-c1cc2c(-c3ccc(C#N)cc3)ccnc2[nH]1 | 2 (≈ 0.817 µg/mL) | > 10000 |  |  | 79.4 to 398 | 2510 | > 25100 | > 10000 | > 10000 | > 10000 | > 10000 |  |  |
| NC(=O)c1ccc(-c2ccnc(Nc3cc(-c4ccccc4)ccc3F)n2)cc1 | 3 (≈ 1.15 µg/mL) | > 10000 | > 10000 | 2510 | 20 | 7940 |  |  |  |  |  |  |  |
| COc1ccc(-c2ccccc2)cc1Nc1nccc(-c2ccc(C(N)=O)cc2)n1 | 7 (≈ 2.78 µg/mL) | > 10000 | 7940 | > 25100 | 12.6 to 251 | > 10000 |  |  |  |  |  |  |  |
| COc1ccccc1Nc1nccc(-c2ccc(C(=O)O)cc2)n1 | > 444 | 5010 | 3980 | > 25100 | 200 to 1580 | > 10000 |  |  |  |  |  |  |  |
| Cc1ccc(-c2ccccc2)cc1Nc1nccc(-c2ccc(C(N)=O)cc2)n1 | 4 (≈ 1.52 µg/mL) | > 10000 | > 10000 | > 25100 | 31.6 to 501 | 3980 |  |  |  |  |  |  |  |
| Cc1cc(OCCN2CCOCC2)ccc1-c1cc2c(-c3ccc(C#N)cc3)ccnc2[nH]1 | 9 (≈ 3.95 µg/mL) | 20000 |  |  | 100 to 251 | 7940 | > 31600 | > 10000 | > 10000 | > 10000 | > 10000 |  |  |
| COc1ccccc1Nc1ncc(Cl)c(-c2ccc(C(N)=O)c(C(C)C)c2)n1 | 5 (≈ 1.98 µg/mL) | > 10000 | 6310 | 20000 | 158 to 1580 | > 10000 |  |  |  |  |  |  |  |
| COc1ccccc1Nc1ncc(F)c(-c2ccc(C(N)=O)c(C(C)C)c2)n1 | 11 (≈ 4.18 µg/mL) | 3160 | > 10000 | 7940 | 39.8 to 316 | 3160 |  |  |  |  |  |  |  |
| COc1ccccc1Nc1nccc(-c2ccc(C(N)=O)c(C(C)C)c2)n1 | 10 (≈ 3.62 µg/mL) | 1580 | 2510 | > 25100 | 63.1 to 1580 | > 10000 |  |  |  |  |  |  |  |
| O=C(O)c1ccc(-c2ccnc(Nc3cccc(-c4ccccc4)c3)n2)cc1 | 14 (≈ 5.14 µg/mL) | 398 | 12.6 | 398 | 7.94 to 100 | 7940 |  |  |  |  |  |  |  |
| Cc1ccc(CN2CCOCC2)cc1-c1cc2c(-c3ccc(C#N)c(C(C)C)c3)ccnc2[nH]1 | 1 (≈ 0.451 µg/mL) | 7940 |  |  | 12.6 | 398 | 2510 | > 10000 | > 10000 | > 10000 | > 10000 | 127 | 0.6 |
| COc1ccccc1Nc1nccc(-c2ccc(C(=O)O)c(C(C)C)c2)n1 | > 367 | 3160 | 1580 | 15800 | 2 | 1000 |  |  |  |  |  |  |  |
| Cc1cc(CN2CCOCC2)ccc1-c1cc2c(-c3ccc(C(N)=O)cc3)ccnc2[nH]1 | 18 (≈ 7.68 µg/mL) | 631 |  |  | 7.94 to 25.1 | 2000 | 126 |  |  | 3980 |  |  |  |
| COc1ccccc1Nc1nccc(-c2ccc(C(N)=O)cc2)n1 | < 1 | 2000 | > 10000 | > 25100 | 100 to 1260 | > 10000 |  |  |  |  |  |  |  |
| Cc1cc(OCCN2CCOCC2)ccc1-c1cc2c(-c3ccc(C(N)=O)c(C(C)C)c3)ccnc2[nH]1 | 4 (≈ 1.99 µg/mL) | 2000 |  |  | 0.794 to 7.94 | 63.1 | 2510 |  |  | 398 |  | 374 | 0.6 |

Source: ChEMBL document CHEMBL4118126, “An orally available, brain-penetrant CAMKK2 inhibitor reduces food intake in rodent model” (Bioorg Med Chem Lett, 2018)
